# Most compounds without a hit are left out; they make up all but 2.6% or so of the library.
# Scp-1 inhibitor: Scp-1 phosphatase inhibitors, primary screen, biochemical, colorimetric, uHTS; Recombinant Scp1, phosphopeptide, malachite green phosphate absorbance; 340,000 tested, 0.88% active; inhibition, % at 20 µM; Carboxy-terminal domain RNA polymerase II polypeptide A small phosphatase 1 (Homo …;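 active means inhibition above about 50% at 20 µM, limit read from the data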
# Target sequence (Q9GZU7 76-261 limits assumed): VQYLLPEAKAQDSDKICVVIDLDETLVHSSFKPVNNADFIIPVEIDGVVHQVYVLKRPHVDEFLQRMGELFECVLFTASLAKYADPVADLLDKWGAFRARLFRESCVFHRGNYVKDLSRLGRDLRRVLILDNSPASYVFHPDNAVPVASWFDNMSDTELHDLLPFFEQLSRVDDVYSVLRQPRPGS
#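 System: SCP-1 catalytic domain; Reagent: Phospho 17-mer peptide substrate; Doses: one concentration, 20 µM, with 1.0% DMSO; Incubation: 45 min room-temperature reaction, 5 min colour, 30 min stabiliser; Signal: Phosphate-binding colour reagent, absorbance read at 630 nm.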
# rCAG binder: binders of r(CAG) RNA repeats, primary screen, biochemical, fluorescence | AID 651821, 2012 | inhibition, % at 3 µM | 370,000 tested, 1.3% active | r(CAG) RNA repeat, TO-PRO-1 dye displacement fluorescence;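 active means inhibition above the plate cutoff, the mean of all test compounds on that plate plus 3 SD, cut at about 35% in these data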;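 further: higher means more dye released from RNA so lower well fluorescence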
# LMPTP inh: LMPTP phosphatase inhibitors, primary screen, biochemical, fluorescence intensity, uHTS | recombinant LMPTP-A, OMFP fluorogenic substrate | 360,000 tested, 0.22% active | Low molecular weight phosphotyrosine protein phosphatase (Homo sapiens), P24666 | AID 651560, 2012 | inhibition, % at 20 µM;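 active means compounds that cut the enzyme signal by at least half of the control window in the single-dose screen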
# Target sequence (P24666 whole entry, looked up): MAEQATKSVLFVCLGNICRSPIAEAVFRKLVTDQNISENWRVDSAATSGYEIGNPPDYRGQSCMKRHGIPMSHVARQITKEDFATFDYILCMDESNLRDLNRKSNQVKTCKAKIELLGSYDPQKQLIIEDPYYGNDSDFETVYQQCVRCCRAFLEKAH
#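 Assay system: LMPTP-A enzyme. Input: 0.625 nM LMPTP-A final. Probe or stimulus: 400 µM OMFP. Compound dosing: single 20 µM dose. Schedule: 50 min dark incubation at room temperature. Detection: fluorescence intensity of OMFP turnover product. Read-out: percent inhibition versus substrate-only and uninhibited controls. Benchmarks: no-enzyme low control, uninhibited high control.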
# STEP inh: STEP phosphatase inhibitors, primary screen, biochemical, fluorescence intensity, uHTS. Tyrosine-protein phosphatase non-receptor type 5 (Homo sapiens), P54829. recombinant STEP, OMFP fluorogenic substrate. inhibition, % at 20 µM. 360,000 tested, 0.25% active. AID 588621, 2011;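 active means inhibition at 20 µM, scaled per plate between control wells, above about 37%, limit read from the data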
#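 medium = Bis-Tris buffer pH 6.0, 2.5 mM DTT, 0.005% Tween 20 | test system = STEP (striatal-enriched tyrosine phosphatase) enzyme, cell-free | measure = normalized % inhibition | compound dosing = 20 µM, 1% DMSO | also added = 25 µM OMFP | schedule = reaction 20 min, ambient temperature | measured by = fluorescence read at 480 nm ex / 540 nm em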
# NadD block: inhibitors of S. aureus NadD, primary screen, biochemical, colorimetric, uHTS. purified NadD enzyme, colorimetric absorbance read-out. inhibition, % at 20 µM. 360,000 tested, 0.78% active; in the data active means inhibition above about 26%
# NadD inh conf: inhibitors of S. aureus NadD, confirmation, biochemical, colorimetric, single concentration | shares compounds with NadD block | purified S. aureus NadD, colorimetric enzyme assay | inhibition, % at 20 µM | 2,000 tested, 13% active; in the data active means inhibition mostly above about 42%, no sharp cut-off; inactive means mostly below about 42%
# Hits are given with their value; . = inactive; / = no result given.
SMILES,Scp-1 inhibitor,rCAG binder,LMPTP inh,STEP inh,NadD block,NadD inh conf
CCCCC1=CC2=CC(=O)C(C)(OC(=O)CC)C(=O)C2=CO1 (centres undefined),.,.,.,.,32.6,45.3
Cc1c(C)c2cc(Cl)c(O)c(CN(C)C)c2oc1=O,.,.,.,.,.,/
Cc1ccc(S(=O)(=O)Nc2cccc(-c3ccc(N4CCCCCC4)nn3)c2)cc1C,.,.,.,.,42,.
CCOc1cc(/C=N\NC(=O)Cn2nc([N+](=O)[O-])cc2C)ccc1OCc1cccc2ccccc12,.,.,.,.,38,.
N#Cc1c(C(F)(F)F)cc(-c2ccc(F)cc2)[nH]c1=O,.,.,.,.,.,/
CCCn1c(C(C)Nc2nc(-c3cc(Cl)c(N)c(Cl)c3)cs2)nc2cc(Cl)c(N3CCCCC3)cc21 (centres undefined),.,.,.,.,33.3,.
COc1ccc2c(c1)CCCN2C(=O)C1CCCN(S(=O)(=O)c2c(C(C)C)cc(C(C)C)cc2C(C)C)C1 (centres undefined),/,.,/,/,/,/
Cc1ccc2cc(C#N)c(N3CCCC3)nc2c1C,.,.,.,.,34,.
NC(=O)CC[C@@H]1NC(=O)[C@H](CO)NC(=O)c2cc([N+](=O)[O-])cc(I)c2NCCCC[C@@H](C(N)=O)NC(=O)[C@H](Cc2ccc(O)cc2)NC1=O,.,/,/,/,/,/
CCNc1ccc(Br)cc(C(=O)/C=C/c2ccc(Cl)cc2)c1=O,.,/,.,.,44.4,.
COc1ccc(NC(=S)NC(=O)/C=C/c2ccco2)cc1,.,.,.,.,.,/
COc1ccc2nc(NNC(=O)COc3ccccc3)sc2c1,.,.,.,.,.,/
Cn1c(N)c(C(=O)COC(=O)Cc2cccs2)c(=O)n(C)c1=O,.,.,.,.,.,/
O=C(N[C@@H](Cc1c[nH]c2ccccc12)C(=O)O)C1CCN(S(=O)(=O)c2cccs2)CC1,.,.,.,.,.,/
COC(=O)C1CN(Cc2cn(CCC3OCCO3)nn2)CCS(=O)(=O)N1Cc1ccccc1 (centres undefined),/,.,/,/,/,/
CC(C)c1ccc(NC(=O)CSc2nc3ccsc3c(=O)n2Cc2ccc(C(=O)O)cc2)cc1,.,.,.,.,32,.
CN(C)c1ccc(C(CN)c2c[nH]c3ccccc23)cc1 (centres undefined),.,.,.,.,31,.
CN(C)c1ccc(/C=N\NC(=S)SCN2C(=O)C3CCC(C)(C2=O)C3(C)C)cc1 (centres undefined),.,.,.,.,29.3,.
Cc1cc(Cl)ccc1OCC(=O)Nn1c(C)ccc1C,.,.,.,.,40.5,.
Cc1ccccc1C(=O)Nc1nc(-c2cccnc2)cs1,.,.,.,.,30.0,.
C/C(=C/CCC(C)[C@H]1CC[C@@]2(C)C3=C(CC[C@]12C)[C@@]1(C)CCC(=O)C(C)(C)[C@@H]1CC3)C(=O)O (some centres undefined),.,.,.,.,45,.
CCOC(=O)CCC(=O)O[C@H]1[C@H](O[C@@H]2[C@@H](C)[C@H](O[C@H]3C[C@@](C)(OC)[C@@H](O)[C@H](C)O3)[C@@H](C)C(=O)O[C@H](CC)[C@@](C)(O)[C@H](O)[C@@H](C)C(=O)[C@H](C)C[C@@]2(C)O)O[C@H](C)C[C@@H]1N(C)C,.,.,.,.,.,/
O=C1c2ccc(-c3ccc(Cl)c(C(F)(F)F)c3)cc2S(=O)(=O)c2cccc(C(=O)N3CCN(c4ccc(Cl)cn4)CC3)c21,.,.,.,.,54.6,.
COCCNC(=O)[C@]1(C#N)CC(=O)N(C)[C@@H]1c1ccccc1,/,.,/,/,/,/
CCCCCCCCCC(=O)NNC(=O)c1c(O)c2ccccc2n(CCC)c1=O,.,.,.,.,38.1,.
SMILES,Scp-1 inhibitor,rCAG binder,LMPTP inh,STEP inh,NadD block,NadD inh conf
COc1ccc(/C=N/NC(=O)c2cc(Br)ccc2O)cc1Cn1cc(Cl)cn1,.,.,.,.,38.5,.
COC(=O)c1cc(-c2ccc(C(C)=O)cc2)c(=O)n2c1CCC2,/,.,/,/,/,/
CCCCC1=CC2=CC(=O)C(C)(OC(=O)C3CCCC3)C(=O)C2=CO1 (centres undefined),.,.,.,.,53.0,.
O=C(CSc1nc2nc3c(cc2c(=O)n1-c1ccccc1)CCCC3)Nc1cccc2ccccc12,.,.,.,.,41,.
COc1nc(OC)nc(N2CCC(C(=O)N(C)Cc3ccccc3F)CC2)n1,/,.,/,/,/,/
Cc1nn(-c2ccccc2)c(C)c1/C=N/NC(=O)c1[nH][nH]c(=O)c1C,/,.,/,/,/,/
COC(=O)[C@]12C[C@H](CC(=O)NCC3CCCCC3)C(=O)N(Cc3ccc(Cl)cc3Cl)C1=C[C@H](C1CCCC1)O[C@@H]2C,/,.,/,/,/,/
O=C(CSc1nnc(-c2cc3ccccc3cc2O)n1Cc1ccco1)N1CCc2ccccc2C1,.,.,.,.,41,54
C[C@H](O)[C@@H]1CN2CCc3ccc(-c4ccc5c(c4)OCO5)cc3[C@@H]2C[C@@H]1N(C)Cc1cc(Cl)cc(Cl)c1,/,.,/,/,/,/
CC(=O)Nc1ccc(C(=O)NNC(=O)CCc2ccccc2)cc1,.,.,.,.,.,/
CC1=CC(=O)N(c2cccc3c(N4C(=O)C=C(C)C4=O)cccc23)C1=O,.,36,.,.,58,.
CCn1c(SCC(=O)Nc2nc(-c3ccc(C)cc3)cs2)nnc1-c1ccccc1O,.,.,.,.,37,43
CCN(C(=O)[C@@H](C)[C@@H](O)c1ccc(C(C)=O)cc1)c1ccccc1,/,.,/,/,/,/
COC(=O)c1cccc(CN2C(=O)SC(Nc3ccccc3)C2=O)c1 (centres undefined),.,.,.,.,30.7,.
CC(C)CN1C(=O)C[C@]2(C(=O)N(C)c3ccc(NC(=O)c4cc(F)ccc4F)cc32)C1c1ccccc1 (some centres undefined),/,.,/,/,/,/
COc1ccc(CNC(=O)[C@@H](Cc2ccccc2)NC(=O)[C@H]2O[C@@H](n3ccc(=O)[nH]c3=O)[C@H](O)[C@@H]2O)cc1,/,.,/,/,/,/
O=C(Nc1ccc(C2=NCCN2)cc1)c1ccc(C(=O)Nc2ccc(C3=NCCN3)cc2)c([N+](=O)[O-])c1,.,.,82.4,.,50.4,.
CN(C)c1ccc(C(CNS(=O)(=O)c2ccc3ccccc3c2)c2c[nH]c3ccccc23)cc1 (centres undefined),.,.,.,.,.,/
COc1ccc(-c2nn(-c3ccccc3)cc2/C=N/NC(=O)c2cccc(S(=O)(=O)Nc3ccccc3OC)c2)cc1,.,.,.,.,45,.
O=C(O)CSc1nc2sc3c(c2c(=O)n1-c1ccccc1)CCC3,.,.,.,.,.,/

# Screening data: PubChem, several laboratories
